Assay [1] is described as follows: Her2 expression decrease, cell viability multiplex – SKBR3 breast tumor cells, AlphaScreen, ATP viability, primary screen (AID 461;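 active = Her2 level under about 52% in both replicate screens, with viability over 70% of control, limit read from the data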;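 as to Her2 level: lower value means less Her2 protein in the cells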;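 as to viability: percent of carrier control wells set as 100% viability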). The following applies: SKBR3 Her2 protein level, 18-24 h, measured here: SKBR3 viability, ATP luminescence, at 10 µM. (In general: Alpha assays give light when donor and acceptor beads are brought close together.)
In assay [2] the target is Receptor tyrosine-protein kinase erbB-2 (Homo sapiens) (UniProt P04626). The description is as above. The following applies: 18-24 h, at 10 µM, stronger effect = lower value.
Receptor tyrosine-protein kinase erbB-2 (Homo sapiens), sequence (P04626 whole entry, looked up): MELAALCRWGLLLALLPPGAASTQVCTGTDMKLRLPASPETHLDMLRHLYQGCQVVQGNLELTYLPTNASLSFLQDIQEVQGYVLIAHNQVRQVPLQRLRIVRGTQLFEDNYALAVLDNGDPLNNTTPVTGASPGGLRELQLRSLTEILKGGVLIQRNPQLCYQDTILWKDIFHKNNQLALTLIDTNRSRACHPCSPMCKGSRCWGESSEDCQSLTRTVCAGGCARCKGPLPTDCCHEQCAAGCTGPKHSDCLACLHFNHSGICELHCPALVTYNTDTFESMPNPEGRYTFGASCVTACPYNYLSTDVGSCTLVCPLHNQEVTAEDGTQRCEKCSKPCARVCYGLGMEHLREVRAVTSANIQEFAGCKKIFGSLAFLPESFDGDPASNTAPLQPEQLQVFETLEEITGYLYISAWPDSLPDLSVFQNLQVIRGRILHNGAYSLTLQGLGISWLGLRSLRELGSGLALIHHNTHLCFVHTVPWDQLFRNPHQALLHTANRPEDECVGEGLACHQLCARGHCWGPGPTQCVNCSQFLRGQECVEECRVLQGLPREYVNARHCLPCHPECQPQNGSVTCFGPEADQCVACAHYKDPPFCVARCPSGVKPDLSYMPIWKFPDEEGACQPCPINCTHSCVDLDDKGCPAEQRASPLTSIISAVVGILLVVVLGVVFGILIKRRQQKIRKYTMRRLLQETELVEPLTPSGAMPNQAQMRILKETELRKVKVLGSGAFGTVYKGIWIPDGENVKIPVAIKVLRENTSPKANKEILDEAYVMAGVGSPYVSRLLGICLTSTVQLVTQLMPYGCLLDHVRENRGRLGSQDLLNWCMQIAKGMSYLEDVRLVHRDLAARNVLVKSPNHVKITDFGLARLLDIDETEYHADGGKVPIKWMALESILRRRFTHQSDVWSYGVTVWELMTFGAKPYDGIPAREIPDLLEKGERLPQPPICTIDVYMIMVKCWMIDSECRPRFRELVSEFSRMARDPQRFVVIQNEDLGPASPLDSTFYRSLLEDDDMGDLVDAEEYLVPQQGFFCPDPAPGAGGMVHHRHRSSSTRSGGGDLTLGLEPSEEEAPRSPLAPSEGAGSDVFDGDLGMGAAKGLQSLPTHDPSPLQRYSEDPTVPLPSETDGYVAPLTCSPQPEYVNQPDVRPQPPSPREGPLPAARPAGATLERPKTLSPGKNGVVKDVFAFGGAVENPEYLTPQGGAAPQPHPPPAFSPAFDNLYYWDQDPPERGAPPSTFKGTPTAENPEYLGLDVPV
Assay [3] in a line: reduced viability of SK-BR-3 breast cancer cells – cell-based, 24 h, human, pilot screen (AID 572).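 Also: compound exposure lasted between 18 and 24 h rather than exactly 24 h; 100% = carrier-treated control wells.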 The following applies: SK-BR-3 viability, CellTiter-Glo luminescence, at 10 µM, stronger effect = lower value. A general note: In ATP-based viability assays light output follows the ATP content of the culture.
Assay [4] can be described thus: HUVEC growth inhibition – cell-based, human, primary screen (AID 575;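 active = viability at or below 30% in both replicate assays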;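 also: 100% = median of untreated cell wells with 0.1% DMSO on each plate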). The following applies: HUVEC proliferation, CellTiter-Glo luminescence, 72 h; at 10 µM; stronger effect = lower value. A digest of the protocol:
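Material: primary human umbilical vein endothelial cells / Schedule: 72 h exposure, 37 °C, 5% CO2, 30 min RT equilibration / Signal: ATP-based CellTiter-Glo luminescent read / Read-out basis: percent of median DMSO-control luminescence / Control set: 32 DMSO-only cell-control wells (high), 32 MePR drug-control wells (low) per plate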

A short description of assay [5]: H69AR cell proliferation blockers – human, duplicate replicates, primary screen (AID 580;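 active = viability at or under a set limit in both replicates, limit being median viability minus 3 SD, cut at about 48% in these data, passing the limit was not always enough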;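 also: 100% = mean luminescence of untreated wells and 0% = no signal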). The following applies: H69AR lung tumor cells viability, ATP luminescence, 72 h; at 10 µM; stronger effect = lower value.
Assay [6] is described as follows: MRP1 drug-resistance reversers in H69AR cells – cell-based, doxorubicin co-treatment, pilot screen (AID 601;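 active = viability loss from added drug above about 55%, and viability with drug at most 40%, in both replicates, limit read from the data, passing the limit was not always enough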). The following applies: CellTiter-Glo, 72 h, at 10 µM; for differential viability (reversal): stronger effect = higher value.
The nature of assay [7]: yeast transport mutant growth inhibition pilot in 384-well plates, post-Golgi transport modulator project (AID 636; in the data active = inhibition above about 31%). The following applies: absorbance 615 nm, about 18 h, stronger effect = higher value.
Assay [8] is described as follows: growth suppression of yeast trafficking mutant, preliminary HTS, modulators of trafficking downstream of Golgi apparatus project, 1536-format plate, OD 615 nm (AID 637; in the data active = inhibition above about 30%). The following applies: yeast transport mutant growth, absorbance 615 nm, 18 h; stronger effect = higher value.
Where [9] appears, read: H69AR cells + 2 uM doxorubicin, measured here: viability with 2 uM doxorubicin, stronger effect = lower value.
Setting [10] is: H69AR cells, compound alone cytotoxicity.

What is called viability is a read-out of living cells in per cent, often relative to untreated cells. In general, inhibition refers to the drop in the measured response relative to a control, in per cent.

Active and inactive are the calls of the source.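 The calls were made as follows, unless noted: active = viability at or below 10% of carrier control in both of two separate runs; inconclusive = viability at or below 10% in only one of the two runs; inactive = the rest.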

Turning to `CC(=O)Nc1ccc(NC(=O)c2cc(C)nn2-c2ccccc2)cc1`, the viability in assay [1] was 84%; in assay [3], 84% (inactive); in assay [4], 89.5% (inactive); in assay [5] it was 108% (inactive); in assay [6] (setting [9]) it was 95.5%; in assay [6] (setting [10]), 108%. In addition, the Her2 level in assay [2] is 116% (inactive). In addition, the differential viability (reversal) in assay [6] (H69AR cells + 2 uM doxorubicin) is 12.7% (inactive). Further, the inhibition in assay [7] was 2.53% (inactive); in assay [8], -7.9% (inactive).

As for `OC(CN1CCCCC1)Cn1c(C(F)(F)F)nc2ccccc21` (stereo not given), the viability in assay [1] was 85.5%; in assay [3], 85.5% (inactive); in assay [4], 105% (inactive); in assay [5], 83.4% (inactive); in assay [6] (setting [9]), 86.4%; in assay [6] (setting [10]) it was 83.4%. In addition, the Her2 level in assay [2] is 103% (inactive). The differential viability (reversal) in assay [6] (H69AR cells + 2 uM doxorubicin) was -3.04% (inactive). The inhibition in assay [7] is 0% (inactive); in assay [8] it was 3.5% (inactive).

On to `Cc1ccc(-n2ncc3c(N4CCN(c5ccc(F)cc5)CC4)ncnc32)c(C)c1`, for which the viability in assay [1] was 87.5%; in assay [3], 87.5% (inactive); in assay [4] it was 91.8% (inactive); in assay [5] it was 71.4% (inactive); in assay [6] (setting [9]), 39.6%; in assay [6] (setting [10]) it was 71.4%. The Her2 level in assay [2] was 94.5% (inactive). Besides, the differential viability (reversal) in assay [6] (H69AR cells + 2 uM doxorubicin) is 31.8% (inactive). The inhibition in assay [7] was 0.26% (inactive); in assay [8] it was -3.55% (inactive).

As for `COc1ccc(OC)c2[nH]c(=O)c(CCNC(=O)CC(C)C)cc12`, the viability in assay [1] was 111%; in assay [3], 111% (inactive); in assay [4], 106% (inactive); in assay [5] it was 100% (inactive); in assay [6] (setting [9]) it was 95.2%; in assay [6] (setting [10]), 100%. The Her2 level in assay [2] was 104% (inactive). For the same molecule, the differential viability (reversal) in assay [6] (H69AR cells + 2 uM doxorubicin) was 4.93% (inactive). For the same molecule, the inhibition in assay [7] is -8.77% (inactive); in assay [8] it was -4.44% (inactive).

For the molecule `Cc1[nH]n(C(N)=S)c(=O)c1C(c1ccccc1)C(C#N)C#N` (stereo not given), the viability is 96.5% in assay [1]; 96.5% (inactive) in assay [3]; 70.8% (inactive) in assay [4]; 91.6% (inactive) in assay [5]; 92.4% in assay [6] (setting [9]); 91.6% in assay [6] (setting [10]). Further, the Her2 level in assay [2] is 152% (inactive). For the same molecule, the differential viability (reversal) in assay [6] (H69AR cells + 2 uM doxorubicin) is -0.72% (inactive). Further, the inhibition in assay [7] is 3.46% (inactive); in assay [8] it was 20.2% (inactive).

For `NC(=O)c1oc2ccc(Cl)cc2c1NC(=O)CN1CCOCC1`, the viability in assay [1] was 93.5%; in assay [3], 93.5% (inactive); in assay [4] it was 85.3% (inactive); in assay [5] it was 98.5% (inactive); in assay [6] (setting [9]) it was 88.4%; in assay [6] (setting [10]), 98.5%. In addition, the Her2 level in assay [2] is 81% (inactive). In addition, in assay [6] (H69AR cells + 2 uM doxorubicin), the differential viability (reversal) is 10.1% (inactive). The inhibition was -5.26% (inactive) in assay [7] and -2.36% (inactive) in assay [8].

For the molecule `CCC(=O)Nc1cc(C)c(NC(=O)C23CC4CC(CC(C4)C2)C3)cn1`, the viability in assay [1] is 106%; in assay [3] it was 106% (inactive); in assay [4], 84.9% (inactive); in assay [5] it was 107% (inactive); in assay [6] (setting [9]), 98%; in assay [6] (setting [10]) it was 107%. The Her2 level in assay [2] was 85% (inactive). The differential viability (reversal) in assay [6] (H69AR cells + 2 uM doxorubicin) is 8.51% (inactive). For the same molecule, the figures for the inhibition in assay [7] and in assay [8] were -3.65% (inactive) and -2.62% (inactive), respectively.

`Cc1csc(NC(=O)CCS(=O)(=O)c2ccc(Br)cc2)n1`: the viability was 99.5% in assay [1]; 99.5% (inactive) in assay [3]; 82.5% (inactive) in assay [4]; 73% (inactive) in assay [5]; 75.9% in assay [6] (setting [9]); 73% in assay [6] (setting [10]). In assay [2], the Her2 level is 96.5% (inactive). The differential viability (reversal) in assay [6] (H69AR cells + 2 uM doxorubicin) is -2.92% (inactive). For the same molecule, the values for the inhibition in assay [7] and in assay [8] were -0.81% (inactive) and 22.7% (inactive), respectively.

As to `C#CC1(O)CC(C)N(C)C(C)C1` (stereo not given), the viability in assay [1] is 105%; in assay [3], 105% (inactive); in assay [4], 85.3% (inactive); in assay [5] it was 91.9% (inactive); in assay [6] (setting [9]), 78.3%; in assay [6] (setting [10]), 91.9%. Moreover, the Her2 level in assay [2] was 85% (inactive). Moreover, the differential viability (reversal) in assay [6] (H69AR cells + 2 uM doxorubicin) is 13.6% (inactive). Also, the values for the inhibition in assay [7] and in assay [8] were -4.55% (inactive) and -4.6% (inactive), respectively.

Take `Cc1cccc(C)c1NC(=O)c1cc(S(=O)(=O)N2CCOCC2)ccc1F`: the viability in assay [1] is 88.5%; in assay [3], 88.5% (inactive); in assay [4], 102% (inactive); in assay [5], 89.9% (inactive); in assay [6] (setting [9]), 89.2%; in assay [6] (setting [10]), 89.9%. For the same molecule, in assay [2], the Her2 level is 78.5% (inactive). In assay [6] (H69AR cells + 2 uM doxorubicin), the differential viability (reversal) was 0.745% (inactive). The inhibition is -5.53% (inactive) in assay [7] and -9.17% (inactive) in assay [8].

For the molecule `C/C(=C\C(=O)O)CC(=O)O`, the viability in assay [1] is 100%; in assay [3], 100% (inactive); in assay [4] it was 98% (inactive); in assay [5] it was 84.5% (inactive); in assay [6] (setting [9]), 100%; in assay [6] (setting [10]) it was 84.5%. Further, the Her2 level in assay [2] was 119% (inactive). In addition, the differential viability (reversal) in assay [6] (H69AR cells + 2 uM doxorubicin) is -15.7% (inactive). Besides, the inhibition in assay [7] was -7.5% (inactive); in assay [8], 5.25% (inactive).

As for `CCCCOC(=O)C1=C(C)Nc2ncnn2C1c1cccc(OC)c1OC` (stereo not given), the viability in assay [1] was 81.5%; in assay [3] it was 81.5% (inactive); in assay [4], 95% (inactive); in assay [5], 88.5% (inactive); in assay [6] (setting [9]) it was 80.7%; in assay [6] (setting [10]) it was 88.5%. Besides, the Her2 level in assay [2] was 65.5% (inactive). In addition, the differential viability (reversal) in assay [6] (H69AR cells + 2 uM doxorubicin) is 7.84% (inactive). The inhibition in assay [7] is -5.13% (inactive); in assay [8], -3.33% (inactive).

Regarding `O=C(CN(Cc1ccc(F)cc1)C(=O)Cn1nnc2ccccc21)NCC1CCCO1` (stereo not given), the viability in assay [1] was 110%; in assay [3], 110% (inactive); in assay [4] it was 118% (inactive); in assay [5] it was 90.3% (inactive); in assay [6] (setting [9]), 85.8%; in assay [6] (setting [10]) it was 90.3%. In addition, the Her2 level in assay [2] is 90.5% (inactive). In addition, the differential viability (reversal) in assay [6] (H69AR cells + 2 uM doxorubicin) was 4.51% (inactive). Besides, the inhibition in assay [7] is 0.13% (inactive); in assay [8] it was -1.64% (inactive).

In the case of `O=C(CN1CCN(C2CCCCC2)CC1)Nc1ccccc1-c1ccccc1`, the viability in assay [1] is 90.5%; in assay [3], 90.5% (inactive); in assay [4], 91.4% (inactive); in assay [5], 84.7% (inactive); in assay [6] (setting [9]), 76.7%; in assay [6] (setting [10]), 84.7%. In addition, the Her2 level in assay [2] is 61% (inactive). The differential viability (reversal) in assay [6] (H69AR cells + 2 uM doxorubicin) is 7.96% (inactive). The inhibition in assay [7] is -3.24% (inactive); in assay [8] it was 1.9% (inactive).

Consider `CCC(C)NC(=O)CCNS(=O)(=O)c1ccc(Br)cc1` (stereo not given), for which the viability in assay [1] was 95.5%; in assay [3], 95.5% (inactive); in assay [4], 99.2% (inactive); in assay [5], 98.5% (inactive); in assay [6] (setting [9]) it was 95.8%; in assay [6] (setting [10]), 98.5%. In addition, the Her2 level in assay [2] is 73% (inactive). Also, in assay [6] (H69AR cells + 2 uM doxorubicin), the differential viability (reversal) was 2.66% (inactive). Also, the results for the inhibition in assay [7] and in assay [8] were -4.74% (inactive) and -1.67% (inactive), respectively.

Source of the values: PubChem BioAssay.
